The record followed here is ChEMBL document CHEMBL4406918, “Inhibitory Effects of Multivalent Polypeptides on the Proliferation and Metastasis of Breast Cancer Cells” (ACS Med Chem Lett, 2019).

The source made the active and inactive calls. The calls are words filed in the database; no cut-off is given here.

As a reminder, the IC50 is the concentration at which inhibition is half-maximal.

For data set [1], the system named is 4T1. The data set can be described thus: Inhibition of metastasis in mouse 4T1 cells assessed as disruption in F-actin arrangement at 10^-5 mM incubated for 24 hrs by Hoechst 33342 staining based confocal laser scanning microscopic method. The format is functional, cell-based. The method, boiled down:
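After 24 h treatment, 4T1 cells were stained with Alexa Fluor 488 phalloidin for F-actin and Hoechst 33342 for nuclei, then imaged by fluorescence microscopy to assess cytoskeleton and cell morphology.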

Data set [2] concerns 4T1. The data set can be described thus: Antiinvasive activity in mouse 4T1 cells assessed as cell invasion rate at 10^-5 mM incubated for 24 hrs by crystal violet staining based matrigel invasion assay relative to control. The note with it: 4T1, 24 h.
For data set [3], the system named is 4T1. The data set is described as follows: Induction of cell death in mouse 4T1 cells incubated for 24 hrs by PI staining based inverted microscopic method. The format is functional. The method, boiled down:
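Live–dead staining of 4T1 cells after 24 h exposure to 0.4 mM, read by PI staining. A 0.8 mM level was also examined.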

The next data set concerns Erythrocyte. The data set can be described thus: Hemolytic activity in BALB/c mouse RBC at 3.2 mM incubated for 2 hrs by UV-Vis spectrophotometric analysis. The format is ADME, cell-based. To be noted: 3200 µM. The method, boiled down: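 Hemolysis assay on red blood cells with dendrimers up to 3.2 mM. Result is expressed as hemolysis rate, with under 5% taken as acceptable.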

Data set [4] has as its system 4T1. The data set is described as follows: Induction of apoptosis in mouse 4T1 cells assessed as viable cells at 10^-3 mM incubated for 24 hrs by Annexin V-FITC/PI based FACS analysis (reference value: 92.2%). The format is functional. The note with it: 4T1, 24 h, read-out: Activity. (In flow cytometry, cells or beads pass a laser one at a time.)
Data set [5] has as its system 4T1. The data set can be described thus: Induction of apoptosis in mouse 4T1 cells assessed as late apoptotic cells at 10^-3 mM incubated for 24 hrs by Annexin V-FITC/PI based FACS analysis (reference value: 6.62%). The format is functional.
For data set [6], the system named is 4T1. The data set can be described thus: Inhibition of metastasis in mouse 4T1 cells assessed as formation of pseudopods at 10^-5 mM incubated for 24 hrs by SEM analysis. The format is functional, cell-based. The method, boiled down:
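4T1 cells treated 24 h, then imaged by scanning electron microscopy for pseudopod formation. Dendrimers were tested at 0.2 mM and the reference at 10–5 mM.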

Data set [7] relates to 4T1. The data set is described as follows: Induction of cell cycle arrest in mouse 4T1 cells assessed as accumulation at S phase at 10^-3 mM incubated for 24 hrs by PI staining based flow cytometric analysis (Rvb =42.35%). The note with it: at 0.001 mM. The format is functional.
In data set [8] the test system is 4T1. The data set can be described thus: Antiproliferative activity against mouse 4T1 cells incubated for 24 hrs by MTT assay. The format is functional, cell-based. To be noted: 4T1, 24 h. The method, boiled down:
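MTT viability assay on 4T1 cells after 24 h treatment. Concentrations included 0.1 mM and 0.2 mM, and IC50 was taken from the viability curve. Mean ± SD, n = 6.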
In general terms: Tetrazolium dyes change colour on reduction, which living cells bring about.

The test system of data set [9] is 4T1. The data set can be described thus: Antitumour activity against mouse 4T1 cells xenografted in BALB/c mouse assessed as increase in cytotoxic tumor cell death at 10 mg/kg administered intratumorally and measured after 24 days by H and E staining based inverted optical microscopic method. The format is functional, organism-based. The method, boiled down: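 BALB/c mice bearing subcutaneous 4T1 tumours received 6 doses at 10 mg/kg body weight, matched for YSL monomer molar amount, with saline as control. Tumour sections were stained for H&E, CD31, Ki-67 and TUNEL. n = 5.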

For data set [10], the system named is 4T1. The data set is described as follows: Induction of apoptosis in mouse 4T1 cells assessed as early apoptotic cells at 10^-3 mM incubated for 24 hrs by Annexin V-FITC/PI based FACS analysis (reference value: 0.76%). The format is functional.
Data set [11] has as its system 4T1. The data set can be described thus: Induction of apoptosis in mouse 4T1 cells assessed as necrotic cells at 10^-3 mM incubated for 24 hrs by Annexin V-FITC/PI based FACS analysis (reference value: 0.47%). The format is functional.
The subject of data set [12] is 4T1. The data set can be described thus: Induction of cell cycle arrest in mouse 4T1 cells assessed as accumulation at G2/M phase at 10^-3 mM incubated for 24 hrs by PI staining based flow cytometric analysis (reference value: 19.82%). The format is functional.
In data set [13] the test system is 4T1. The data set can be described thus: Inhibition of cell migration in mouse 4T1 cells assessed as wound closure rate at 10^-5 mM measured up to 36 hrs by inverted optical microscopic method based wound healing assay (reference value: 82%). The format is functional. Details: scale not given: the % may be the effect or the level left. To be noted: at 10 nM.
The subject of data set [14] is 4T1. The data set can be described thus: Inhibition of cell migration in mouse 4T1 cells assessed as migration frequency at 10^-5 mM incubated for 24 hrs by crystal violet staining based transwell assay relative to control. Also on record: scale not given: the % may be the effect or the level left. The format is functional. Summed up:
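Transwell migration assay on 4T1 cells after 24 h treatment. Rate was quantified from cell numbers on the underside of the porous membrane. Mean ± SD, n = 3.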

Data set [15] relates to 4T1. The data set can be described thus: Induction of cell cycle arrest in mouse 4T1 cells assessed as accumulation at G0/G1 phase at 10^-3 mM incubated for 24 hrs by PI staining based flow cytometric analysis (reference value: 37.78%). The format is functional.

Consider `CC(=O)O[C@H]1C(=O)[C@@]2(C)[C@H]([C@H](OC(=O)c3ccccc3)[C@]3(O)C[C@H](OC(=O)[C@H](O)[C@@H](NC(=O)c4ccccc4)c4ccccc4)C(C)=C1C3(C)C)[C@]1(OC(C)=O)CO[C@@H]1C[C@@H]2O` [PACLITAXEL], for which the inhibition result in the data set with 4T1 [1] is “Active”. The invasion rate at 0.01 µM in the data set on 4T1 [2] was 34%. The Activity result was “Dose-dependent effect” in the data set with 4T1 [3]; “Non-Toxic” in the data set on Erythrocyte; 36.9% with 4T1 [5]; 44.64% with 4T1 [7]; 0.77% in the data set on 4T1 [10]; 0.62% in the data set on 4T1 [11]. Besides, the Activity is listed as 13.02% in the data set with 4T1 [12], 43% with 4T1 [13], 30% in the data set on 4T1 [14] and 42.35% with 4T1 [15]. Moreover, the viability at 1 µM with 4T1 [4] stood at 61.7%. In the data set with 4T1 [6], the inhibition entry is “inactive”. The same molecule yielded an IC50 in the data set on 4T1 [8] of 1000 nM. In addition, the result in the data set with 4T1 [9] was Active.
